Legend:
[1] = biological target: T1, Anti-estrogen binding site (AEBS) (Homo sapiens) (UniProt Q15125+Q9UBM7); assay: Relative binding affinity for antiestrogen binding site (AEBS) of calf uterus 2 hr incubation at 0C; format: tissue-based
Procedure, shortened: (§1)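 Calf uterus was homogenized in TED buffer (10 mM Tris-HCl, 1.5 mM EDTA, 1 mM DTT, pH 7.4) and spun at 12000 g for 1 h at 0–4 °C. […] Free ligand was removed with dextran-charcoal, and bound ligand was counted by scintillation. RBA was taken from the 50% displacement concentration.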

[2] = tested on: MCF7; assay: Percent of effective dose for […] against proliferation of MCF-7 cells.; format: functional, Homo sapiens
Procedure, shortened: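 MCF-7 cells were kept 6 days in phenol-red-free MEM-based medium with 5% dextran-charcoal-stripped FCS, then seeded at 10000 cells/well. After 1 day they got test compound (10 pM to 1 µM) without E2, or vehicle (0.2% ethanol); medium was renewed every 2 days. DNA was assayed after 8–10 days in triplicate wells. % agonist = (TPE−control)/(E2−control)×100, from the EC50 or the maximum response.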

[3] = tested on: MCF7; assay: Percent of inhibitory activity against proliferation of MCF-7 cells in presence of 10e-6 M concentration of […] (E2).; format: functional, Homo sapiens
Procedure, shortened: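 Cytotoxicity assay: MCF-7 cells were seeded at 20000/well in phenol-red-free medium with 5% DCC-treated FCS and exposed to compound (3–10 µM) plus 1 µM E2 for 6 days. Medium was renewed every 2 days. DNA content was read in triplicate wells as % of 1 µM E2 alone. Values are given as the IC30 and as % inhibition at 10^-5 M.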

[4] = biological target: T1, Anti-estrogen binding site (AEBS) (Homo sapiens); assay: Relative binding affinity for antiestrogen binding site (AEBS) of calf uterus cytosol; format: tissue-based; procedure, shortened: as §1
[5] = tested on: BT-20; assay: Percent of inhibitory activity against proliferation of BT-20 cells in presence of TPE at 10e-5 M concentration.; format: functional; details: Homo sapiens
Procedure, shortened: (§2)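 ER-negative BT-20 cells were seeded at 40000/well in phenol-red-free MEM-based medium and exposed to compound (3–10 µM) for 5 or 6 days, with medium renewed every 2 days. DNA content was read in triplicate wells as % of vehicle control. Values are given as the IC30 and as % inhibition at 10^-5 M.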

[6] = tested on: MCF7; assay: Percent of inhibitory activity versus 0.1 nm […] against proliferation of MCF-7 cells.; format: functional, Homo sapiens
Procedure, shortened: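 Same MCF-7 pre-culture in steroid-depleted phenol-red-free medium, seeded at 10000 cells/well. Cells grew with 0.1 nM E2 plus various compound concentrations, medium renewed every 2 days, for 8 days. DNA was measured in triplicate wells, as % DNA relative to E2 alone. % antagonist = (E2−TPE)/(E2−control)×100, from the IC50 or the response at 10^-6 M.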

[7] = tested on: MCF7; assay: Effective dose for [3H]- estradiol against proliferation of MCF-7 cells; format: functional, cell-based; details: Homo sapiens
[8] = tested on: MCF7; assay: Inhibitory activity against proliferation of MCF-7 cells in presence of 10e-6 M concentration of [3H]- estradiol (E2); format: functional; details: Homo sapiens
[9] = biological target: T2, Estrogen receptor (Bos taurus) (UniProt Q9XSB5+P49884); details: Uterus; Cytosol
[10] = biological target: T2, Estrogen receptor (Bos taurus); details: Uterus; Cytosol; remark: listed apart in the source
[11] = tested on: MCF7; assay: In vitro inhibition of MCF-7 cell proliferation compared to 0.1 nM [3H]-estradiol.; format: functional, cell-based; details: Homo sapiens
[12] = tested on: BT-20; assay: Inhibitory activity against proliferation of BT-20 cells in presence of TPE at 10e-5 M concentration.; format: functional; details: Homo sapiens; procedure, shortened: as §2
[13] = biological target: T2, Estrogen receptor (Bos taurus); assay: Selectivity for relative binding affinity against estrogen receptor in at 2 hrs and 5 hr in calf uterus cytosol; format: protein assay
Procedure, shortened: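 Calf uterine cytosol (TED buffer, pH 7.4; 180000 g, 1 h) was incubated with 1 nM [3H]E2 and competitor (0.3 nM–10 µM, 1% ethanol), either 2 h at 0 °C or 5 h at 25 °C. Bound ligand was separated with dextran-charcoal and counted by scintillation. RBA came from the concentration giving 50% displacement relative to E2. The value is the ratio of the 25 °C RBA to the 0 °C RBA.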

Structure (SMILES) | RBA ([1]; Bos taurus) | Agonism [2] | Inhibition [3] | relative binding affinity (RBA) ([4]; Bos taurus) | inhibition at 10 µM [5] | Inhibition [6] | EC50 [7] | IC30 [8] | RBA2 [9] | RBA1 [10] | IC50 [11] | IC30 [12] | Selectivity [13] | RBA [1] | relative binding affinity (RBA) [4]
CCN(CC)CCOc1ccc(C(=C(C#N)c2ccccc2)c2ccc(OCCN(CC)CC)cc2)cc1 | 3.6 | 62% | 94% | 3.6 | 87% | 27% | 0.28 nM | 3.1 µM | 0.4 | 0.42 | > 1 µM | 3.3 µM |  |  | 
CCN(CC)CCOc1ccc(/C(=C(\C#N)c2ccccc2)c2ccc(O)cc2)cc1 | 6.9 | 12% | 89% | 6.9 | 94% | 100% | 0.03 nM | 3.9 µM | 3.4 | 3.6 | 0.025 µM | 3.5 µM |  |  | 
CC/C(=C(\c1ccccc1)c1ccc(OCCN(C)C)cc1)c1ccccc1 [TAMOXIFEN] | 100 | 21% | 49% | 100 | 56% | 90% | 0.11 nM | 6.5 µM |  |  | 0.219 µM | 5.7 µM |  |  | 
CC/C(=C(/c1ccc(O)cc1)c1ccc(OCCN(C)C)cc1)c1ccccc1 | 20 | 61% | 74% | 20 | 33% | 91% | 0.016 nM | 5.3 µM |  |  | 0.022 µM | 9.3 µM |  |  | 
CCN(CC)CCOc1ccc(/C(=C(/C#N)c2ccccc2)c2ccc(O)cc2)cc1 | 27 | 16% | 77% | 27 | 57% | 100% | 0.02 nM | 4.8 µM | 108 | 126 | 0.0046 µM | 6.4 µM | 0.85 |  | 
CCC(=C(c1ccc(O)cc1)c1ccc(OCCN(C)C)cc1)c1ccccc1 |  | 10% | 81% |  | 65% | 100% | 0.003 nM | 4 µM |  |  | 0.0025 µM | 4.8 µM |  | 40 | 40

— ChEMBL document CHEMBL1124584, “Effect of triphenylacrylonitrile derivatives on estradiol-receptor binding and on human breast cancer cell growth” (J Med Chem, 1989)
